Source: ChEMBL document CHEMBL3585281, “Antibacterial Labdane Diterpenoids from Vitex vestita” (2015)

Columns and labels:
Assay type in all cases: functional
[1] = test system: Mammaliicoccus sciuri; assay: Antibacterial activity against Staphylococcus sciuri N993 after 18 hrs by agar dilution method; conditions: N993, 18 h
Outline: (§1)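 Agar-dilution MIC against Gram-positive strains. Compounds in DMSO, geometric dilutions giving final 100−0.75 mg/L in Mueller Hinton agar. Strains grown 18 h at 37 °C in trypticase soy broth, diluted in sterile water, spotted by Steers inoculator (about 1000 UFC/spot). Plates incubated 18 h at 37 °C; DMSO blank; ofloxacin positive control. MIC = lowest concentration with no visible growth.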

[2] = test system: HCT-116; assay: Cytotoxicity against human HCT116 cells assessed as growth inhibition at 10^-6 M after 72 hrs by MTS assay relative to control; conditions: HCT-116, 72 h, read-out: GI
Outline: (§2)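 Cells from ATCC; HCT-116 grown in RPMI 1640 and MRC5 in DMEM, each with 10% FCS and 1% glutamine, 37 °C, 5% CO2. Seeded at 2.5 × 10^3 cells/well, cultured 24 h, then exposed to compounds at 1 and 10 μM final for 72 h. MTS read-out, absorbance 490 nm; percent index from treated/control OD490 × 100, three experiments.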

[3] = test system: Enterococcus faecium; assay: Antibacterial activity against Enterococcus faecium N823 after 18 hrs by agar dilution method; conditions: N823, 18 h; outline: as §1
[4] = test system: Bacillus spizizenii; assay: Antibacterial activity against Bacillus subtilis ATCC 6633 after 18 hrs by agar dilution method; conditions: ATCC 6633, 18 h; outline: as §1
[5] = test system: Staphylococcus haemolyticus; assay: Antibacterial activity against Staphylococcus haemolyticus CIP 8156 after 18 hrs by agar dilution method; conditions: CIP 8156, 18 h; outline: as §1
[6] = test system: Enterococcus hirae; assay: Antibacterial activity against Enterococcus hirae CIP 5855 after 18 hrs by agar dilution method; conditions: CIP 5855, 18 h; outline: as §1
[7] = test system: Staphylococcus aureus; assay: Antibacterial activity against Staphylococcus aureus CIP 53156 after 18 hrs by agar dilution method; conditions: CIP 53156, 18 h; outline: as §1
[8] = test system: Enterococcus faecium; assay: Antibacterial activity against Enterococcus faecium N507 after 18 hrs by agar dilution method; conditions: N507, 18 h; outline: as §1
[9] = test system: Enterococcus faecalis; assay: Antibacterial activity against Enterococcus faecalis CIP 103214 after 18 hrs by agar dilution method; conditions: CIP 103214, 18 h; outline: as §1
[10] = test system: Listeria monocytogenes; assay: Antibacterial activity against Listeria monocytogenes CIP 103575 after 18 hrs by agar dilution method; conditions: CIP 103575, 18 h; outline: as §1
[11] = test system: Staphylococcus aureus; assay: Antibacterial activity against Staphylococcus aureus CIP 5710 after 18 hrs by agar dilution method; conditions: CIP 5710, 18 h; outline: as §1
[12] = test system: Listeria monocytogenes; assay: Antibacterial activity against Listeria monocytogenes N783 after 18 hrs by agar dilution method; conditions: N783, 18 h; outline: as §1
[13] = test system: Staphylococcus saprophyticus; assay: Antibacterial activity against Staphylococcus saprophyticus CIP 76125 after 18 hrs by agar dilution method; conditions: CIP 76125, 18 h; outline: as §1
[14] = test system: Enterococcus durans; assay: Antibacterial activity against Enterococcus durans CIP 104999 after 18 hrs by agar dilution method; conditions: CIP 104999, 18 h; outline: as §1
[15] = test system: Listeria innocua; assay: Antibacterial activity against Listeria innocua E044 after 18 hrs by agar dilution method; conditions: E044, 18 h; outline: as §1
[16] = test system: Staphylococcus intermedius; assay: Antibacterial activity against Staphylococcus intermedius N987 after 18 hrs by agar dilution method; conditions: N987, 18 h; outline: as §1
[17] = test system: HCT-116; assay: Cytotoxicity against human HCT116 cells assessed as growth inhibition at 10^-5 M after 72 hrs by MTS assay relative to control; conditions: HCT-116, 72 h, read-out: GI; outline: as §2
[18] = test system: Enterococcus faecalis; assay: Antibacterial activity against Enterococcus faecalis N520 after 18 hrs by agar dilution method; conditions: N520, 18 h; outline: as §1
[19] = test system: Listeria monocytogenes; assay: Antibacterial activity against Listeria monocytogenes N836 after 18 hrs by agar dilution method; conditions: N836, 18 h; outline: as §1
[20] = test system: MRC5; assay: Cytotoxicity against human MRC5 cells assessed as growth inhibition at 10^-6 M after 72 hrs by MTS assay relative to control; conditions: MRC5, 72 h, read-out: GI; outline: as §2
[21] = test system: Bacillus cereus; assay: Antibacterial activity against Bacillus cereus N349 after 18 hrs by agar dilution method; conditions: N349, 18 h; outline: as §1
[22] = test system: Enterococcus gallinarum; assay: Antibacterial activity against Enterococcus gallinarum N489 after 18 hrs by agar dilution method; conditions: N489, 18 h; outline: as §1
[23] = test system: Enterococcus faecium; assay: Antibacterial activity against Enterococcus faecium CIP 107387 after 18 hrs by agar dilution method; conditions: CIP 107387, 18 h; outline: as §1
[24] = test system: Staphylococcus aureus; assay: Antibacterial activity against Staphylococcus aureus ATCC 25923 after 18 hrs by agar dilution method; conditions: ATCC 25923, 18 h; outline: as §1
[25] = test system: Bacillus cereus; assay: Antibacterial activity against Bacillus cereus N190 after 18 hrs by agar dilution method; conditions: N190, 18 h; outline: as §1
[26] = test system: Staphylococcus aureus; assay: Antibacterial activity against Staphylococcus aureus ATCC 9144 oxford after 18 hrs by agar dilution method; outline: as §1
[27] = test system: Enterococcus gallinarum; assay: Antibacterial activity against Enterococcus gallinarum N492 after 18 hrs by agar dilution method; conditions: N492, 18 h; outline: as §1
[28] = test system: Bacillus cereus; assay: Antibacterial activity against Bacillus cereus N258 after 18 hrs by agar dilution method; conditions: N258, 18 h; outline: as §1
[29] = test system: Staphylococcus aureus; assay: Antibacterial activity against Staphylococcus aureus CRBIP 2121 after 18 hrs by agar dilution method; conditions: CRBIP 2121, 18 h; outline: as §1
[30] = test system: Bacillus cereus; assay: Antibacterial activity against Bacillus cereus CIP 6624 after 18 hrs by agar dilution method; conditions: CIP 6624, 18 h; outline: as §1
[31] = test system: Enterococcus gallinarum; assay: Antibacterial activity against Enterococcus gallinarum CIP 105985 after 18 hrs by agar dilution method; conditions: CIP 105985, 18 h; outline: as §1
[32] = test system: Staphylococcus epidermidis; assay: Antibacterial activity against Staphylococcus epidermidis CIP 53124 after 18 hrs by agar dilution method; conditions: CIP 53124, 18 h; outline: as §1
[33] = test system: Enterococcus faecalis; assay: Antibacterial activity against Enterococcus faecalis N491 after 18 hrs by agar dilution method; conditions: N491, 18 h; outline: as §1
[34] = test system: Staphylococcus saprophyticus; assay: Antibacterial activity against Staphylococcus saprophyticus E260 after 18 hrs by agar dilution method; conditions: E260, 18 h; outline: as §1
[35] = test system: Enterococcus faecium; assay: Antibacterial activity against Enterococcus faecium N733 after 18 hrs by agar dilution method; conditions: N733, 18 h; outline: as §1
[36] = test system: Enterococcus casseliflavus; assay: Antibacterial activity against Enterococcus casseliflavus N487 after 18 hrs by agar dilution method; conditions: N487, 18 h; outline: as §1
[37] = test system: Enterococcus avium; assay: Antibacterial activity against Enterococcus avium CIP 104053 after 18 hrs by agar dilution method; conditions: CIP 104053, 18 h; outline: as §1
[38] = test system: Enterococcus faecalis; assay: Antibacterial activity against Enterococcus faecalis CIP 104676 after 18 hrs by agar dilution method; conditions: CIP 104676, 18 h; outline: as §1
[39] = test system: Enterococcus faecium; assay: Antibacterial activity against Enterococcus faecium N490 after 18 hrs by agar dilution method; conditions: N490, 18 h; outline: as §1
[40] = test system: Staphylococcus lugdunensis; assay: Antibacterial activity against Staphylococcus lugdunensis ATCC 43809 after 18 hrs by agar dilution method; conditions: ATCC 43809, 18 h; outline: as §1
[41] = test system: Staphylococcus aureus; assay: Antibacterial activity against Staphylococcus aureus CIP 53154 after 18 hrs by agar dilution method; conditions: CIP 53154, 18 h; outline: as §1
[42] = test system: Enterococcus casseliflavus; assay: Antibacterial activity against Enterococcus casseliflavus CIP 103018 after 18 hrs by agar dilution method; conditions: CIP 103018, 18 h; outline: as §1
[43] = test system: Enterococcus faecium; assay: Antibacterial activity against Enterococcus faecium CIP 103014 after 18 hrs by agar dilution method; conditions: CIP 103014, 18 h; outline: as §1
[44] = test system: Streptococcus agalactiae; assay: Antibacterial activity against Streptococcus agalactiae CIP 103227 after 18 hrs by agar dilution method; conditions: ATCC 13813, 18 h; outline: as §1
[45] = test system: Listeria monocytogenes; assay: Antibacterial activity against Listeria monocytogenes N851 after 18 hrs by agar dilution method; conditions: N851, 18 h; outline: as §1
[46] = test system: Staphylococcus aureus; assay: Antibacterial activity against Staphylococcus aureus CIP 7625 after 18 hrs by agar dilution method; conditions: CIP 7625, 18 h; outline: as §1
[47] = test system: MRC5; assay: Cytotoxicity against human MRC5 cells assessed as growth inhibition at 10^-5 M after 72 hrs by MTS assay relative to control; conditions: MRC5, 72 h, read-out: GI; outline: as §2
[48] = test system: Enterococcus faecalis; assay: Antibacterial activity against Enterococcus faecalis N518 after 18 hrs by agar dilution method; conditions: N518, 18 h; outline: as §1
[49] = test system: Corynebacterium striatum; assay: Antibacterial activity against Corynebacterium striatum N840 after 18 hrs by agar dilution method; conditions: N840, 18 h; outline: as §1
[50] = test system: Staphylococcus aureus; assay: Antibacterial activity against Staphylococcus aureus CIP 483 after 18 hrs by agar dilution method; conditions: CIP 483, 18 h; outline: as §1

C=C1CC[C@H]2C(C)(C)CCC[C@]2(C)[C@H]1C[C@@H](O)C1=CC(=O)OC1O (stereo not given in full)
95%: inhibition of growth at 10 µM [47]
12 µM: MIC [7] | MIC [16] | MIC [29] | MIC [30] | MIC [32] | MIC [44] | MIC [50]
48 µM: MIC [1] | MIC [12] | MIC [15] | MIC [18] | MIC [27] | MIC [37] | MIC [39] | MIC [45]
87%: inhibition of growth at 10 µM [17]
0%: inhibition of growth at 1 µM [2]
24 µM: MIC [10] | MIC [11] | MIC [13] | MIC [14] | MIC [19] | MIC [22] | MIC [24] | MIC [26] | MIC [33] | MIC [34] | MIC [38] | MIC [40] | MIC [41] | MIC [46] | MIC [49]
96 µM: MIC [3] | MIC [6] | MIC [8] | MIC [9] | MIC [23] | MIC [31] | MIC [35] | MIC [36] | MIC [42] | MIC [43] | MIC [48]
6 µM: MIC [4] | MIC [5] | MIC [21] | MIC [25] | MIC [28]
22%: inhibition of growth at 1 µM [20]

C=C1CC[C@H]2C(C)(C)CCC[C@]2(C)[C@H]1C[C@@H](O)C1=CC(=O)OC1
86%: inhibition of growth at 10 µM [47]
3%: inhibition of growth at 1 µM [2]
≤ 188 µM: MIC [21] | MIC [25] | MIC [28] | MIC [30] | MIC [39]
50 µM: MIC [3] | MIC [8] | MIC [9] | MIC [14] | MIC [18] | MIC [33] | MIC [35] | MIC [38] | MIC [44] | MIC [48]
> 188 µM: MIC [1] | MIC [4] | MIC [5] | MIC [6] | MIC [7] | MIC [10] | MIC [11] | MIC [12] | MIC [13] | MIC [15] | MIC [16] | MIC [19] | MIC [22] | MIC [23] | MIC [24] | MIC [26] | MIC [27] | MIC [29] | MIC [31] | MIC [32] | MIC [34] | MIC [36] | MIC [37] | MIC [40] | MIC [41] | MIC [42] | MIC [43] | MIC [45] | MIC [46] | MIC [49] | MIC [50]
68%: inhibition of growth at 10 µM [17]
34%: inhibition of growth at 1 µM [20]
